Data set [1] deals with humans with NGT, IGT, or T2DM. The data set can be described thus: Graded glucose infusion. Format: in vivo, human. The following applies: for increase of ISR iAUC during the first 40 min compared with albumin: P ≤0.0005; for increase of 240-min ISR iAUC/glucose iAUC compared with albumin: P ≤0.007 vs. albumin. An outline of the steps: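 Subjects fasted 10 h. Arterialized venous blood was drawn from a hand heated to 50–55°C. Glucose ≥120 mg/dL was lowered to 100–120 mg/dL with IV insulin (∼0.01 units/kg every 30 min), then held stable 20 min. Four blinded 240-min GGIs ≥2 weeks apart gave IV peptide or albumin (peptides 4 pmol·kg−1·min−1 in saline/1% albumin). Glucose measured by glucose oxidase; C-peptide by chemiluminescent immunometric assay; ISR by stochastic deconvolution; iAUCs; mixed-effects models, one-tailed t tests.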

The test system of data set [2] is humans with NGT, IGT, or T2DM. The data set is described as follows: Symptomatic effects of peptide infusions. Format: in vivo, human. The following applies: all three groups; for subjects with mild diarrhea and/or loose stools: within several hours of the infusion.
Data set [3] deals with healthy individuals and persons with T2DM. The settings on record: iv infusion 4 pmol/kg/min, cited from earlier work.
The subject of the next data set is healthy humans. The settings on record: intravenous infusion of neurotensin alone; cited from earlier work.
Data set [4] is described as follows: Plasma IR-GIP and IR-xenin levels during and after peptide infusion. Format: in vivo. The following applies: human, iv, 4 pmol ⋅ kg^−1 ⋅ min^−1. An outline of the steps:
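Peptides were infused IV at 4 pmol·kg−1·min−1 in saline with 1% albumin during the graded glucose infusion. Plasma IR-GIP was measured by total-GIP ELISA and IR-xenin by an in-house ELISA. IR-xenin half-life came from levels sampled after infusions stopped (n = 6).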

No end group written: not given here.

For the molecule `CC[C@H](C)[C@H](NC(=O)[C@H](CO)NC(=O)[C@H](Cc1ccc(O)cc1)NC(=O)[C@H](CC(=O)O)NC(=O)[C@H](CO)NC(=O)[C@@H](NC(=O)[C@H](Cc1ccccc1)NC(=O)[C@@H](NC(=O)CNC(=O)[C@H](CCC(=O)O)NC(=O)[C@H](C)NC(=O)[C@@H](N)Cc1ccc(O)cc1)[C@@H](C)O)[C@@H](C)CC)C(=O)N[C@@H](C)C(=O)N[C@@H](CCSC)C(=O)N[C@@H](CC(=O)O)C(=O)N[C@@H](CCCCN)C(=O)N[C@H](C(=O)N[C@@H](Cc1c[nH]cn1)C(=O)N[C@@H](CCC(N)=O)C(=O)N[C@@H](CCC(N)=O)C(=O)N[C@@H](CC(=O)O)C(=O)N[C@@H](Cc1ccccc1)C(=O)N[C@H](C(=O)N[C@@H](CC(N)=O)C(=O)N[C@@H](Cc1c[nH]c2ccccc12)C(=O)N[C@@H](CC(C)C)C(=O)N[C@@H](CC(C)C)C(=O)N[C@@H](C)C(=O)N[C@@H](CCC(N)=O)C(=O)N[C@@H](CCCCN)C(=O)NCC(=O)N[C@@H](CCCCN)C(=O)N[C@@H](CCCCN)C(=O)N[C@@H](CC(N)=O)C(=O)N[C@@H](CC(=O)O)C(=O)N[C@@H](Cc1c[nH]c2ccccc12)C(=O)N[C@@H](CCCCN)C(=O)N[C@@H](Cc1c[nH]cn1)C(=O)N[C@@H](CC(N)=O)C(=O)N[C@H](C(=O)N[C@H](C(=O)N[C@@H](CCC(N)=O)C(=O)O)[C@@H](C)O)[C@@H](C)CC)C(C)C)[C@@H](C)CC` [GIP, glucose-dependent insulinotropic polypeptide], the “ISR iAUC during the first 40 min of the GGI” value is given as 10,016 ± 1,524 pmol insulin secreted/40 min in data set [1] (subjects with IGT, G+X vs GIP alone P = 0.002); 7,998 ± 1,263 pmol insulin secreted/40 min in data set [1] (subjects with NGT, G+X vs GIP alone P = 0.048); 10,062 ± 2,290 pmol insulin secreted/40 min in data set [1] (subjects with T2DM, G+X vs GIP alone P = 0.18). Moreover, the figures for the “increase of ISR iAUC during the first 40 min compared with albumin” value in data set [1] (subjects with IGT), in data set [1] (subjects with NGT) and in data set [1] (subjects with T2DM) were 6.1 fold, 4.6 fold and 8.7 fold, respectively. Further, the “increase of 240-min ISR iAUC/glucose iAUC compared with albumin” value was 1.5 fold in data set [1] (subjects with IGT), 1.7 fold in data set [1] (subjects with NGT) and 1.9 fold in data set [1] (subjects with T2DM). Besides, the “time of peak early insulin secretory response (ISR)” value in data set [1] (subjects with IGT, time into the infusions) is given as 20 min; in data set [1] (subjects with NGT, time into the GGI), not above 10 min. Besides, in data set [2], the “increase of resting heart rate” value is approximately 8 bpm. Further, in data set [2], the “reduction of mean arterial blood pressure” value is 10–15 mmHg. For the same molecule, in data set [2], the “subjects with mild diarrhea and/or loose stools” value is recorded as 14%. The “increase of insulin release during a hyperglycemic clamp” value in data set [3] (healthy individuals) is on record as “approximately fourfold”. In data set [3] (persons with T2DM), the “effect on insulin release during a hyperglycemic clamp” value is reported as “ineffective”.
Consider neurotensin, for which the “change in blood pressure or plasma levels of glucose, insulin, or glucagon” value with healthy humans is “no significant change”.
As a reminder, the half-life is the time in which the quantity being followed falls by half. In turn, “MLTKFETKSARVKGLSFHPKRPWIL [xenin-25, Xenin-25]” came in with a half-life in data set [4] of 2.5 ± 0.3 min. Further, in data set [2], the “increase of resting heart rate” value was “no effect”, the “reduction of mean arterial blood pressure” value is listed as “no effect” and the “subjects with mild diarrhea and/or loose stools” value was 21%.

Source of the values: article PMC3379667 (Diabetes, 2012).
